Assay results as given in ChEMBL document CHEMBL1132429, “Design and synthesis of lipophilic phosphoramidate d4T-MP prodrugs expressing high potency against HIV in cell culture: structural determinants for in vitro activity and QSAR” (J Med Chem, 1999).
pEC50: −log10 of the molar value.

Assays:
[1] = system: Human immunodeficiency virus 1; experiment: Ratio CC50/EC50 for HIV-1 in CEM/0 cells; format: functional
[2] = system: Human immunodeficiency virus 1; experiment: Concentration required to protect CEM/0 cells against the cytopathicity of HIV-1 by 50%; format: functional, organism-based; conditions: Human immunodeficiency virus 1, CCRF-CEM
Procedure, shortened: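 CEM/0 or CEM/TK⁻ cells at 250,000 cells/mL were infected with HIV-1 (~20 CCID₅₀/mL) or HIV-2 (~100 CCID₅₀/mL). Cells were mixed with an equal volume of diluted compound and incubated 4 days at 37 °C, then scored for giant cell formation. EC₅₀ is the concentration (μM) giving 50% inhibition of HIV-induced cytopathicity. Values are the mean of 2–4 independent experiments.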

[3] = Partition coefficient (logD7.0); format: physicochemical; conditions: octanol/water, pH 7
Procedure, shortened: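 Compound (2 μmol) was dissolved in 1-octanol (10 mL) and read by UV at 265 nm. Equal volumes of this solution and pH 7.0 phosphate buffer were stirred 5 min at 25 °C, then allowed to separate for 5 min. Octanol-phase absorbance at 265 nm was divided by that of the original octanol solution. Each experiment was done at least in triplicate.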

[4] = system: Human immunodeficiency virus 2; experiment: Concentration required to protect CEM/0 cells against the cytopathicity of HIV-2 by 50%; conditions: Human immunodeficiency virus 2, CCRF-CEM
[5] = system: Human immunodeficiency virus 2; experiment: Concentration required to protect CEM/TK cells against the cytopathicity of HIV-2 by 50%; conditions: Human immunodeficiency virus 2, CEM-TK(-)
CCRF-CEM = experiment: Cytostatic concentration required to inhibit CEM/0 cells proliferation by 50%; format: functional; conditions: Homo sapiens

Row | pEC50 [2] | logD [3] | pEC50 [4] | pEC50 [5] | Structure (SMILES) | Selectivity index [1] | CC50 (CCRF-CEM) [nM]
1 | 7.24 | 1.09 | 7.28 | 7.33 | COC(=O)C(C)NP(=O)(OC[C@@H]1C=C[C@H](n2cc(C)c(=O)[nH]c2=O)O1)Oc1ccc(OC)cc1 (stereo partly specified) | 614 | 35000
2 | 7.74 | 1.08 | 7.46 | 7.19 | COC(=O)C(C)NP(=O)(OC[C@@H]1C=C[C@H](n2cc(C)c(=O)[nH]c2=O)O1)Oc1cccc(F)c1 (stereo partly specified) | 1667 | 30000
3 | 7.82 | 1.64 | 7.80 | 7.85 | COC(=O)C(C)NP(=O)(OC[C@@H]1C=C[C@H](n2cc(C)c(=O)[nH]c2=O)O1)Oc1cccc(Br)c1 (stereo partly specified) | 867 | 13000
4 | 6.89 | 0.9 | 6.72 | 7.05 | COC(=O)C(C)NP(=O)(OC[C@@H]1C=C[C@H](n2cc(C)c(=O)[nH]c2=O)O1)Oc1ccc([N+](=O)[O-])cc1 (stereo partly specified) | 562 | 73000
5 | 8.10 | 1.78 | 8.15 | 7.80 | COC(=O)C(C)NP(=O)(OC[C@@H]1C=C[C@H](n2cc(C)c(=O)[nH]c2=O)O1)Oc1cccc(I)c1 (stereo partly specified) | 3125 | 25000
6 | 7.60 | 1.42 | 7.24 | 7.40 | COC(=O)C(C)NP(=O)(OC[C@@H]1C=C[C@H](n2cc(C)c(=O)[nH]c2=O)O1)Oc1cccc(Cl)c1 (stereo partly specified) | 1040 | 26000
7 | 7.28 | 1.1 | 7.22 | 7.66 | COC(=O)C(C)NP(=O)(OC[C@@H]1C=C[C@H](n2cc(C)c(=O)[nH]c2=O)O1)Oc1ccc(F)cc1 (stereo partly specified) | 490 | 26000
8 | 7.89 | 1.93 | 7.82 | 7.54 | COC(=O)C(C)NP(=O)(OC[C@@H]1C=C[C@H](n2cc(C)c(=O)[nH]c2=O)O1)Oc1ccc(I)cc1 (stereo partly specified) | 1154 | 15000
9 | 7.80 | 2.15 | 7.52 | 7.52 | COC(=O)C(C)NP(=O)(OC[C@@H]1C=C[C@H](n2cc(C)c(=O)[nH]c2=O)O1)Oc1ccc(Cl)c(Cl)c1 (stereo partly specified) | 1313 | 21000
10 | 6.82 | 0.91 | 6.89 | 7.05 | COC(=O)C(C)NP(=O)(OC[C@@H]1C=C[C@H](n2cc(C)c(=O)[nH]c2=O)O1)Oc1ccc(C#N)cc1 (stereo partly specified) | 400 | 60000
11 | 6.96 | 0.9 | 7.00 | 7.30 | COC(=O)C(C)NP(=O)(OC[C@@H]1C=C[C@H](n2cc(C)c(=O)[nH]c2=O)O1)Oc1ccc(C(C)=O)cc1 (stereo partly specified) | 363 | 40000
12 | 7.60 | 1.01 | 7.66 | 7.60 | COC(=O)c1ccc(OP(=O)(NC(C)C(=O)OC)OC[C@@H]2C=C[C@H](n3cc(C)c(=O)[nH]c3=O)O2)cc1 (stereo partly specified) | 1240 | 31000
13 | 7.85 | 1.86 | 7.52 | 7.52 | COC(=O)C(C)NP(=O)(OC[C@@H]1C=C[C@H](n2cc(C)c(=O)[nH]c2=O)O1)Oc1ccc(OC(F)(F)F)cc1 (stereo partly specified) | 2429 | 34000
14 | 7.10 | 0.92 | 7.05 | 7.35 | COC(=O)C(C)NP(=O)(OC[C@@H]1C=C[C@H](n2cc(C)c(=O)[nH]c2=O)O1)Oc1cccc(C(C)=O)c1 (stereo partly specified) | 625 | 50000
15 | 7.40 | 1.19 | 7.30 | 7.60 | COC(=O)C(C)NP(=O)(OC[C@@H]1C=C[C@H](n2cc(C)c(=O)[nH]c2=O)O1)Oc1ccc(C)cc1 (stereo partly specified) | 850 | 34000
16 | 7.74 | 1.37 | 7.54 | 7.19 | COC(=O)C(C)NP(=O)(OC[C@@H]1C=C[C@H](n2cc(C)c(=O)[nH]c2=O)O1)Oc1ccccc1Cl (stereo partly specified) | 2611 | 47000
17 | 7.89 | 1.57 | 7.89 | 8.27 | COC(=O)C(C)NP(=O)(OC[C@@H]1C=C[C@H](n2cc(C)c(=O)[nH]c2=O)O1)Oc1cccc(C(F)(F)F)c1 (stereo partly specified) | 1077 | 14000
18 | 6.19 | -0.59 | 6.11 | 4.48 | Cc1cn([C@H]2C=C[C@@H](CO)O2)c(=O)[nH]c1=O [STAVUDINE] | 267 | 

Row | Structure (SMILES) | pEC50 [2] | logD [3] | pEC50 [4] | pEC50 [5] | Selectivity index [1] | CC50 (CCRF-CEM) [nM]
19 | COC(=O)C(C)NP(=O)(OC[C@@H]1C=C[C@H](n2cc(C)c(=O)[nH]c2=O)O1)Oc1ccccc1 (stereo partly specified) | 7.12 | 1.04 | 7.12 | 7.12 | >1333 | > 100000
20 | COC(=O)C(C)NP(=O)(OC[C@@H]1C=C[C@H](n2cc(C)c(=O)[nH]c2=O)O1)Oc1ccc(C(F)(F)F)cc1 (stereo partly specified) | 8.00 | 1.77 | 8.00 | 7.74 | 1300 | 13000
21 | COC(=O)C(C)NP(=O)(OC[C@@H]1C=C[C@H](n2cc(C)c(=O)[nH]c2=O)O1)Oc1ccc(Cl)cc1 (stereo partly specified) | 8.30 | 1.43 | 8.15 | 8.22 | 2200 | 11000
22 | COC(=O)C(C)NP(=O)(OC[C@@H]1C=C[C@H](n2cc(C)c(=O)[nH]c2=O)O1)Oc1ccc(Br)cc1 (stereo partly specified) [STAMPIDINE] | 8.05 | 1.6 | 7.80 | 7.74 | 1889 | 17000
